The record followed here is ChEMBL document CHEMBL4311940, “Design, Synthesis, and Biological Evaluation of 4-Methyl Quinazoline Derivatives as Anticancer Agents Simultaneously Targeting Phosphoinositide 3-Kinases and Histone Deacetylases” (J Med Chem, 2019).

Calls of active or inactive are those of the source.

In series [1] the test system is Mus musculus. Description: In vivo inhibition of PI3K/HDAC in tumor of human HCT116 cells xenografted in athymic nude BALB/c mouse assessed as reduction in phosphorylated Ki67 expression by DAB staining based immunohistochemistry method. The format is functional, organism-based. The essentials:
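HCT116 xenograft tumors from treated and vehicle mice stained immunohistochemically for Ki67, acetyl-H3 and p-AKT(S473) (200×); integrated optical density quantified; mean ± SEM, n = 5−7, one-way ANOVA versus vehicle.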
For orientation: A xenograft is tissue or cells of one species grown in another, often human tumour cells in immunodeficient mice.

The nature of series [2]: Drug level in tumor of human HCT116 cells xenografted in athymic nude BALB/c mouse at 100 mpk, po by LC/MS/MS analysis. In kind it is ADME, organism-based, Neoplasm. Conditions: in vivo, 100 mg/kg. The essentials: (§1)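 HCT116 xenografted nude mice given daily oral doses; tumor tissue sampled 1 h after final dose and compound level measured (ng/g).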
For series [3], the system named is HCT-116. In words: Antitumor activity against human HCT116 cells xenografted in athymic nude BALB/c mouse assessed as tumor growth inhibition at 150 mpk, po measured 2 times every week relative to control. The format is functional. Conditions: HCT-116, po, read-out: TGI. The essentials: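 Female BALB/c-nu/nu mice, 6–8 weeks, given 2 × 10^6 HCT116 cells in 0.2 mL saline s.c. right flank; randomized at 100–200 mm3. Daily oral dosing in 0.5% cmc with Tween 80; vehicle controls.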

Series [4] is filed under the species Homo sapiens. In words: Inhibition of PI3K in human HCT116 cells assessed as reduction in AKT phosphorylation at T308 residue at 0.5 to 5 uM after 16 hrs by Western blot analysis. The format is cell-based. Summed up: (§2)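 Immunoblot of HCT116 lysates (RIPA). 40 μg protein per lane on 10−12% SDS-PAGE, transferred to nitrocellulose, blocked 0.5 h in 5% milk/TBST. Primary antibodies 1:1000 overnight at 4 °C, secondary 1:1000 for 1 h, bands visualized by enhanced ECL.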
For orientation: A western blot detects proteins with antibodies after separation by electrophoresis.

A short description of series [5]: Drug level in BALB/c mouse plasma xenografted with human HGC27 cells at 200 mg/kg, po measured 0.5 hrs post last dose. In kind it is ADME, organism-based. Summed up: (§3)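 HGC-27 xenografted nude mice dosed po (0.5% cmc/Tween 80) or ip (saline); at end of treatment, 0.5 h after final dose, plasma and tumor tissue collected and compound concentration measured (ng/mL plasma, ng/g tumor).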

In series [6] the target is Phosphatidylinositol 4-phosphate 3-kinase C2 domain-containing subunit beta (Homo sapiens) (UniProt O00750). In words: Binding affinity to wild-type human […] length PIK3C2B (M1 to L1634 residues) expressed in mammalian expression system assessed as residual binding level at 1 uM by Kinomescan method relative to control. Summed up: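 Kinomescan binding screen at 1 μM across 97 kinases.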
Chain of Phosphatidylinositol 4-phosphate 3-kinase C2 domain-containing subunit beta (Homo sapiens) (O00750 whole entry, the tested form may be a part): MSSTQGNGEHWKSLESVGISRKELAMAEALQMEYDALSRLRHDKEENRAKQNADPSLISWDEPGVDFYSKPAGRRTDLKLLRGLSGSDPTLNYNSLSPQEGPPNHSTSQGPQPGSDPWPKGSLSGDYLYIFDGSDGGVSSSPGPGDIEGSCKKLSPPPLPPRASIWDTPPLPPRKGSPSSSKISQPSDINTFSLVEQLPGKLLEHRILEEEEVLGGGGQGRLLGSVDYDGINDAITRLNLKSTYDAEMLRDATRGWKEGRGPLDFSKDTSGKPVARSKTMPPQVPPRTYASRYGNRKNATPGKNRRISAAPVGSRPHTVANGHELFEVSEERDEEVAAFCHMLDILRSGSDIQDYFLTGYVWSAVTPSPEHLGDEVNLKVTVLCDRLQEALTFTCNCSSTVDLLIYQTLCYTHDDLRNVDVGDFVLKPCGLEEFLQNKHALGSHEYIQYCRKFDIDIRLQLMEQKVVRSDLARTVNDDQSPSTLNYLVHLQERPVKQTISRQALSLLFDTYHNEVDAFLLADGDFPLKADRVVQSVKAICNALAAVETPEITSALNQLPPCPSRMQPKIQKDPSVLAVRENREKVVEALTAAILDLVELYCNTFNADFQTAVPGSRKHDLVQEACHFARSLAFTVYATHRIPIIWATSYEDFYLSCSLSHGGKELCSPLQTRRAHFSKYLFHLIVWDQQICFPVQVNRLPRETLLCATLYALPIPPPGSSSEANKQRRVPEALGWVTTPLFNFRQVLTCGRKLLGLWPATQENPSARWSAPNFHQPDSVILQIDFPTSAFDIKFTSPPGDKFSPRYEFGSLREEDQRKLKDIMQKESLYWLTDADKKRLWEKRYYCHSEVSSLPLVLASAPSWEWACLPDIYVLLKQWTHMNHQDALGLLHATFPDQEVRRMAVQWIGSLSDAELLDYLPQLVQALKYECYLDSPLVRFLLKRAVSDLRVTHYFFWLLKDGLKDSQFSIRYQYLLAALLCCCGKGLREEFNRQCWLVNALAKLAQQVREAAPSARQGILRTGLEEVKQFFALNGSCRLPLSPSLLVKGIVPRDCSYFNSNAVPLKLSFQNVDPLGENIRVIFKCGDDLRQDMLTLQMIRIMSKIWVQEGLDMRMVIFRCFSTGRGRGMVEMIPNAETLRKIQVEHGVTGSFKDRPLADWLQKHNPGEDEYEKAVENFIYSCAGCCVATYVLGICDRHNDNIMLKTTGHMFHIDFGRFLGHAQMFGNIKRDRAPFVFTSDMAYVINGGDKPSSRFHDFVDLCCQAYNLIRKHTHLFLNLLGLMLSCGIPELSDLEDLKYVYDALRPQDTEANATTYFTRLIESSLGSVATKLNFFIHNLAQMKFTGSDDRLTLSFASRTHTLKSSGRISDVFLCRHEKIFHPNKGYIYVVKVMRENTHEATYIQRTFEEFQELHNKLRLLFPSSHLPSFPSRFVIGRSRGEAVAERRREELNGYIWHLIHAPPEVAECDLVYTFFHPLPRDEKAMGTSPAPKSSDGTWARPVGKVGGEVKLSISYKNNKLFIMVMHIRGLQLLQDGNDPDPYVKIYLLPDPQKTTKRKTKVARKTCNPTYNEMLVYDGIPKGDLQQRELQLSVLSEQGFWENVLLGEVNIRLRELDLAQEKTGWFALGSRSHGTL

The subject of series [7] is HGC-27. Description: Antitumor activity against human HGC27 cells xenografted in athymic nude BALB/c mouse assessed as tumor growth inhibition at 30 mpk, ip measured 2 times every week. In kind it is functional. Conditions: HGC-27, ip, read-out: TGI. Summed up:
(§4)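 HGC-27 xenograft: 2 × 10^6 cells in 0.2 mL saline s.c. right flank of female BALB/c-nu/nu mice (6–8 weeks); randomized at 100–200 mm3. Oral dosing in 0.5% cmc with Tween 80, intraperitoneal in saline; vehicle given orally daily.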

Series [8] can be described thus: Half life in mouse liver microsomes preincubated for 5 mins followed by NADPH addition by LC/MS analysis. In kind it is ADME, Microsome. Summed up: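 Mouse liver microsomes (0.5 mg/mL protein) with compound preincubated 5 min at 37 °C, started with NADPH; quenched with acetonitrile at time points; LC/MS. T1/2 = 0.693/K from ln(concentration) vs time; Clint scaled with factor 3937.5.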
(In general: Liver microsomes are a subcellular fraction often used to study metabolism.)

A short description of series [9]: Toxicity in athymic nude BALB/c mouse xenografted with human HGC27 cells assessed as reduction in body weight at 30 mpk, ip measured 2 times every week relative to control. The format is organism-based. More on the design: scale not given: the % may be the effect or the level left. Conditions: in vivo, 30 mg/kg.
Series [10] relates to HGC-27. Description: Antitumor activity against human HGC27 cells xenografted in athymic nude BALB/c mouse assessed as tumor growth inhibition at 200 mpk, po measured 2 times every week. The conditions noted are these: HGC-27, po, read-out: TGI. In kind it is functional. The essentials:
as §4

Series [11] is described as follows: Drug level in tumor of human HCT116 cells xenografted in athymic nude BALB/c mouse at 150 mpk, po by LC/MS/MS analysis. The format is ADME, organism-based, Neoplasm. Conditions: in vivo, 150 mg/kg. The essentials:
as §1

A short description of series [12]: Half life in mouse plasma at 0.02 mM by LC/MS analysis. The format is ADME, cell-free. The essentials:
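Spiking solution of 0.02 mM compound, 0.05 mM sodium phosphate, 0.5% BSA prewarmed 5 min at 37 °C, mixed with prewarmed mouse plasma; quenched with acetonitrile at time points; LC/MS; T1/2 = 0.693/K from ln(concentration) vs time.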

Series [13] is described as follows: Drug level in BALB/c mouse plasma xenografted with human HGC27 cells at 100 mg/kg, po measured 0.5 hrs post last dose. The format is ADME, organism-based. The essentials:
as §3

Series [14] is described as follows: Toxicity in athymic nude BALB/c mouse xenografted with human HCT116 cells assessed as reduction in body weight at 100 to 150 mpk, po measured 2 times every week. The format is organism-based. Conditions: in vivo.
Series [15] addresses Phosphatidylinositol 4,5-bisphosphate 3-kinase catalytic subunit alpha isoform (Homo sapiens, UniProt P42336). Description: Inhibition of recombinant human PI3Kalpha using PIP2 as substrate incubated for 1 hr by kinase-glo assay.
For series [16], the species on record is Homo sapiens. In words: Selectivity ratio, ratio of IC50 for recombinant human PI3Kalpha to recombinant human His-tagged PIK3CD/PIK3R1 expressed in baculovirus expression system.
Series [17] is filed under the species Homo sapiens. Description: Inhibition of HDAC/PI3K in human HCT116 cells assessed as increase in cleaved PARP level at 0.02 to 0.5 uM after 16 hrs by Western blot analysis. In kind it is cell-based. The essentials: as §2
Series [18] is described as follows: Selectivity index, ratio of IC50 for human PBMC cells to IC50 for human HCT116 cells. In kind it is toxicity. The conditions noted are these: PBMC cells and HCT116 cells, read-out: Ratio IC50. The essentials: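 Ratio of IC50s from the MTT assay: PBMC or LO2 cells versus HCT116. Cells seeded at 2000/well, attached overnight at 37 °C, treated 96 h, MTT 4 h, formazan dissolved in DMSO, A570.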

Series [19] deals with Protein deacetylase HDAC6 (Homo sapiens, UniProt Q9UBN7). In words: Inhibition of HDAC6 (unknown origin) using Ac-peptide as substrate preincubated for 15 mins followed by substrate addition and measured after 1 hr.
Chain of Protein deacetylase HDAC6 (Q9UBN7 whole entry): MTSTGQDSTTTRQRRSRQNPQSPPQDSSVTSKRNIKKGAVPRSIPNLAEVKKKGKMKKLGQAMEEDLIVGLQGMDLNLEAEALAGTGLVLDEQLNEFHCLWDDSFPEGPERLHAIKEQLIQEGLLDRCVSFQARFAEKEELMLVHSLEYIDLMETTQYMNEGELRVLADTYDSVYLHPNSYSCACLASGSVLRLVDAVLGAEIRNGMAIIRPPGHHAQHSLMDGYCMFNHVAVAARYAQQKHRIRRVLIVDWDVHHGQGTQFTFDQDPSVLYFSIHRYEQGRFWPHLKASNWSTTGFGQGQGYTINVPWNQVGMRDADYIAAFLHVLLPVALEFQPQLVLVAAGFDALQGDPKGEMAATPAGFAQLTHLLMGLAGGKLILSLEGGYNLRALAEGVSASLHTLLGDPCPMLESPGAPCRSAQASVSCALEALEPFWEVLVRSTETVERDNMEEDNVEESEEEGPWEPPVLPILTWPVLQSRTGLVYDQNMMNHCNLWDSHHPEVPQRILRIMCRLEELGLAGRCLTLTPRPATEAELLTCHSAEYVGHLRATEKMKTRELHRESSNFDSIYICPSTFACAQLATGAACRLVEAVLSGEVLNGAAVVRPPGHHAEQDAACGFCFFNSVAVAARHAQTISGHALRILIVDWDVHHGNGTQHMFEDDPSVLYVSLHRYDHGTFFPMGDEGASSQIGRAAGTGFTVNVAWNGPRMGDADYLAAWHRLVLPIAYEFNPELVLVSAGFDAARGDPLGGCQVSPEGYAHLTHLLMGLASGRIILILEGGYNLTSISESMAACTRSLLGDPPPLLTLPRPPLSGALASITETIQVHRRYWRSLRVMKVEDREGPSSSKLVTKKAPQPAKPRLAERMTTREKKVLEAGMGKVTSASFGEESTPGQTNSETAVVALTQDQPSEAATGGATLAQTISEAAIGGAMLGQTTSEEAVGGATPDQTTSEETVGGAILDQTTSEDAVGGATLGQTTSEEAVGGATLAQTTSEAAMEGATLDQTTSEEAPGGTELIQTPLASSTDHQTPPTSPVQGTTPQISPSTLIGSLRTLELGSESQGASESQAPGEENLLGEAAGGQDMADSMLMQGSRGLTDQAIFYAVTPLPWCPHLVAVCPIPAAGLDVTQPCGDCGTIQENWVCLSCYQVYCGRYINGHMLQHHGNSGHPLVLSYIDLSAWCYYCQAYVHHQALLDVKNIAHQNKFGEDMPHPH
The target in series [20] is T1, Histone deacetylase (Homo sapiens) (UniProt Q13547+O15379+Q9UBN7+Q92769+Q9UQL6+Q8WUI4+Q9BY41+Q96DB2+P56524+Q9UKV0+Q969S8). Description: Inhibition of HDAC in human HCT116 cells assessed as increase in acetylated p53 levels after 16 hrs by Western blot analysis. The format is cell-based. Summed up: (§5)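 HCT116 cells lysed in RIPA after washes in cold PBS. 40 μg protein run on 10−12% SDS-PAGE and transferred to nitrocellulose. Membrane blocked in 5% milk/TBST for 0.5 h, primary antibodies 1:1000 overnight at 4 °C, secondary 1:1000 for 1 h, ECL detection.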

The species named for series [21] is Homo sapiens. In words: Selectivity ratio, ratio of IC50 for recombinant human N-terminal FLAG-tagged mTOR (1362 to end amino acids) to IC50 for recombinant human PI3Kalpha.
In series [22] the target is T1, Histone deacetylase (Homo sapiens). Description: Inhibition of HDAC in human HCT116 cells assessed as increase in acetylated histone H3 levels after 16 hrs by Western blot analysis. The format is cell-based. The essentials: as §5

Chain of Phosphatidylinositol 4,5-bisphosphate 3-kinase catalytic subunit alpha isoform (P42336 whole entry, canonical isoform): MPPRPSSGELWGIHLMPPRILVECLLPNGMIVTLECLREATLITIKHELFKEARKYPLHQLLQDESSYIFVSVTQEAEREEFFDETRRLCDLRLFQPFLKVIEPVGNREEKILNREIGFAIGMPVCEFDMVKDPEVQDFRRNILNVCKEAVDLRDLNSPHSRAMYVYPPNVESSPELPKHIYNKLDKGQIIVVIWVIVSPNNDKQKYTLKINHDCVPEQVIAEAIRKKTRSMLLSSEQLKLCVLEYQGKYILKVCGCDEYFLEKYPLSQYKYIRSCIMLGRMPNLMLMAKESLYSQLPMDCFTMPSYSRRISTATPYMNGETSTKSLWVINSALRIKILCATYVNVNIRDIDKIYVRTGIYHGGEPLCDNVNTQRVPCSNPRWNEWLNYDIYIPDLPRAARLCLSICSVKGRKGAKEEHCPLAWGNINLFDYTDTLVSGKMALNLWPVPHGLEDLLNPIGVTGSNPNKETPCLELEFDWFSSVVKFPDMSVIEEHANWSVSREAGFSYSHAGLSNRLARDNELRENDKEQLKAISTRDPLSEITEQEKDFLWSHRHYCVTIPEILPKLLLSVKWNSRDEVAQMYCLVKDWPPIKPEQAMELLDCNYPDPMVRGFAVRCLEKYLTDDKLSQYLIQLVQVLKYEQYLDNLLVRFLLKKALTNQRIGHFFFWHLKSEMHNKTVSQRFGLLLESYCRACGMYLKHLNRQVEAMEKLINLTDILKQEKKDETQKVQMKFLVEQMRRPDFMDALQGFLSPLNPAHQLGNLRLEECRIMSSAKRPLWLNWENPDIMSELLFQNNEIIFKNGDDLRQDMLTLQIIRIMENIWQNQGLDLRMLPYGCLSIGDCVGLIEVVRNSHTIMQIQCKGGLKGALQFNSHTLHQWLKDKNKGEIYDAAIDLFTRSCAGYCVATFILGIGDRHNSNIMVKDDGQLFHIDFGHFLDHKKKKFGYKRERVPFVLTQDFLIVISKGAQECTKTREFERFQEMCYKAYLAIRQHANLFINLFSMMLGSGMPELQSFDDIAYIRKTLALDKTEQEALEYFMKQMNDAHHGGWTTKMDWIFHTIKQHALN

Take `COc1ncc(-c2cc(OCCCCCCC(=O)NO)c3ncnc(C)c3c2)cc1F`: the inhibition entry in [1] is “Dose-dependent effect”. Besides, the Drug uptake in series [2] stood at 72.7 ng/g; in [11], 74.8 ng/g. Further, the inhibition in vivo at 150 mg/kg in series [3] stood at 45.8%. The inhibition entry in series [4] is “Active”. The concentration at 0.5 h came out at 232 ng/mL in series [5] and 179 ng/mL in [13]. The results for the Activity in series [6], in series [9] and in series [14] were 27%, 20% and “Toxic”, respectively. Moreover, the inhibition in vivo at 30 mg/kg in series [7] amounted to 62.6%. In [8], this molecule gave a half-life of 24.6 min. Further, the inhibition in vivo at 200 mg/kg in series [10] came out at 45.9%. For the same molecule, the half-life at 20 µM in series [12] is 72 min.

For the molecule `COc1ccc(-c2cc(OCCN(C)c3ncc(C(=O)NO)cn3)c3ncnc(C)c3c2)cn1`, the IC50 in series [15] worked out at 226 nM; in series [19] it was 17 nM. The results for the Ratio IC50 in series [16] and in series [21] were > 5 and > 27, respectively. The inhibition entry in series [17] was “Active”. Also, the selectivity ratio in series [18] is 8240. In addition, the inhibition entry in [20] and in series [22] was “Dose-dependent effect” in each case.

By half-life is commonly meant the time needed for the level to fall by half in the phase considered. The IC50 is the midpoint of a concentration-inhibition curve.
